In ChEMBL document CHEMBL3227952, “Potential organ- or tumor-imaging agents. 18. Radioiodinated diamines and bisquaternaries” (J Med Chem, 1979):

How the values were obtained:
Adrenal [1] = assay: Drug uptake in Sprague-Dawley rat adrenal at 6.2 to 10.4 uCi, iv after 2 hrs by liquid scintillation counting; format: ADME, organism-based, Adrenal gland; conditions: in vivo
Procedure, shortened: (§1)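 Adult male rats (200–420 g) given radioiodinated agent, 6.5–7.0 μCi/mg, in 0.10–0.15 mL of 0.1 N HCl. Dosing was by tail vein under ether. Rats were killed by exsanguination, three at 0.5 h and five at 2 h. Organs were rinsed, blotted and weighed, with duplicate samples counted for radioactivity. Results are % administered dose/g, mean ± SEM.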

Blood [2] = assay: Drug uptake in Sprague-Dawley rat blood at 6.2 to 10.4 uCi, iv after 0.5 hrs by liquid scintillation counting; format: ADME, organism-based; conditions: in vivo; procedure, shortened: as §1
Thyroid gland [3] = assay: Drug uptake in Sprague-Dawley rat thyroid at 6.2 to 10.4 uCi, iv after 2 hrs by liquid scintillation counting; format: ADME, organism-based; conditions: in vivo
Heart [4] = assay: Drug uptake in Sprague-Dawley rat heart at 6.2 to 10.4 uCi, iv after 2 hrs by liquid scintillation counting; format: ADME, organism-based; conditions: in vivo, in the assay text read “well-scintillation gamma counting” for “liquid scintillation counting”; procedure, shortened: as §1
[5] = Drug uptake in Sprague-Dawley rat dorsolateral prostate at 6.2 to 10.4 uCi, iv after 2 hrs by liquid scintillation counting; format: ADME, organism-based, Prostate gland; conditions: in vivo; procedure, shortened: as §1
Testes [6] = assay: Drug uptake in Sprague-Dawley rat testes at 6.2 to 10.4 uCi, iv after 0.5 hrs by liquid scintillation counting; format: ADME, organism-based, Testis; conditions: in vivo
Thyroid gland [7] = assay: Drug uptake in Sprague-Dawley rat thyroid at 6.2 to 10.4 uCi, iv after 0.5 hrs by liquid scintillation counting; format: ADME, organism-based; conditions: in vivo
Spleen [8] = assay: Drug uptake in Sprague-Dawley rat spleen at 6.2 to 10.4 uCi, iv after 0.5 hrs by liquid scintillation counting; format: ADME, organism-based; conditions: in vivo, in the assay text read “well-scintillation gamma counting” for “liquid scintillation counting”
Procedure, shortened: (§2)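 Three rats were killed at 0.5 h and five at 2 h by exsanguination under ether. Organs were rinsed, blotted and weighed, duplicate samples gamma-counted (87% efficiency), expressed as % administered dose/g, mean ± SEM.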

Pancreas [9] = assay: Drug uptake in Sprague-Dawley rat pancreas at 6.2 to 10.4 uCi, iv after 0.5 hrs by liquid scintillation counting; format: ADME, organism-based; conditions: in vivo, in the assay text read “well-scintillation gamma counting” for “liquid scintillation counting”; procedure, shortened: as §2
Lung [10] = assay: Drug uptake in Sprague-Dawley rat lung at 6.2 to 10.4 uCi, iv after 2 hrs by liquid scintillation counting; format: ADME, organism-based; conditions: in vivo
[11] = Drug uptake in Sprague-Dawley rat ventral prostate at 6.2 to 10.4 uCi, iv after 2 hrs by liquid scintillation counting; format: ADME, organism-based, Prostate gland; conditions: in vivo
Procedure, shortened: (§3)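 Adult male Sprague-Dawley rats (200–420 g) with free access to food and water. Under ether anesthesia, each received 6.2–10.4 μCi (6.5–7.0 μCi/mg) of tracer in 0.10–0.15 mL of 0.1 N HCl vehicle, iv via the tail vein. Rats were killed by exsanguination at 0.5 h (3 rats) or 2 h (5 rats). Organs were rinsed, blotted and weighed; duplicate samples were counted. Results are % administered dose/g, mean ± SEM.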

[12] = Drug uptake in Sprague-Dawley rat dorsolateral prostate at 6.2 to 10.4 uCi, iv after 0.5 hrs by liquid scintillation counting; format: ADME, organism-based, Prostate gland; conditions: in vivo; procedure, shortened: as §1
Pituitary gland [13] = assay: Drug uptake in Sprague-Dawley rat pituitary at 6.2 to 10.4 uCi, iv after 2 hrs by liquid scintillation counting; format: ADME, organism-based; conditions: in vivo
Brain [14] = assay: Drug uptake in Sprague-Dawley rat brain at 6.2 to 10.4 uCi, iv after 0.5 hrs by liquid scintillation counting; format: ADME, organism-based; conditions: in vivo; procedure, shortened: as §1
[15] = Drug uptake in Sprague-Dawley rat ventral prostate at 6.2 to 10.4 uCi, iv after 0.5 hrs by liquid scintillation counting; format: ADME, organism-based, Prostate gland; conditions: in vivo; procedure, shortened: as §3
Heart [16] = assay: Drug uptake in Sprague-Dawley rat heart at 6.2 to 10.4 uCi, iv after 0.5 hrs by liquid scintillation counting; format: ADME, organism-based; conditions: in vivo; procedure, shortened: as §1
Brain [17] = assay: Drug uptake in Sprague-Dawley rat brain at 6.2 to 10.4 uCi, iv after 2 hrs by liquid scintillation counting; format: ADME, organism-based; conditions: in vivo; procedure, shortened: as §1
[18] = Drug uptake in Sprague-Dawley rat diaphragm at 6.2 to 10.4 uCi, iv after 0.5 hrs by liquid scintillation counting; format: ADME, organism-based; conditions: in vivo; procedure, shortened: as §1
Liver [19] = assay: Drug uptake in Sprague-Dawley rat liver at 6.2 to 10.4 uCi, iv after 0.5 hrs by liquid scintillation counting; format: ADME, organism-based; conditions: in vivo, in the assay text read “well-scintillation gamma counting” for “liquid scintillation counting”; procedure, shortened: as §2
Lung [20] = assay: Drug uptake in Sprague-Dawley rat lung at 6.2 to 10.4 uCi, iv after 0.5 hrs by liquid scintillation counting; format: ADME, organism-based; conditions: in vivo, in the assay text read “well-scintillation gamma counting” for “liquid scintillation counting”; procedure, shortened: as §2
Duodenum [21] = assay: Drug uptake in Sprague-Dawley rat duodenum at 6.2 to 10.4 uCi, iv after 0.5 hrs by liquid scintillation counting; format: ADME, organism-based; conditions: in vivo; procedure, shortened: as §1
Kidney [22] = assay: Drug uptake in Sprague-Dawley rat kidney at 6.2 to 10.4 uCi, iv after 2 hrs by liquid scintillation counting; format: ADME, organism-based; conditions: in vivo, in the assay text read “well-scintillation gamma counting” for “liquid scintillation counting”; procedure, shortened: as §2
Kidney [23] = assay: Drug uptake in Sprague-Dawley rat kidney at 6.2 to 10.4 uCi, iv after 0.5 hrs by liquid scintillation counting; format: ADME, organism-based; conditions: in vivo
Testes [24] = assay: Drug uptake in Sprague-Dawley rat testes at 6.2 to 10.4 uCi, iv after 2 hrs by liquid scintillation counting; format: ADME, organism-based, Testis; conditions: in vivo
[25] = Drug uptake in Sprague-Dawley rat diaphragm at 6.2 to 10.4 uCi, iv after 2 hrs by liquid scintillation counting; format: ADME, organism-based; conditions: in vivo; procedure, shortened: as §1
Duodenum [26] = assay: Drug uptake in Sprague-Dawley rat duodenum at 6.2 to 10.4 uCi, iv after 2 hrs by liquid scintillation counting; format: ADME, organism-based; conditions: in vivo; procedure, shortened: as §1
Pancreas [27] = assay: Drug uptake in Sprague-Dawley rat pancreas at 6.2 to 10.4 uCi, iv after 2 hrs by liquid scintillation counting; format: ADME, organism-based; conditions: in vivo
Spleen [28] = assay: Drug uptake in Sprague-Dawley rat spleen at 6.2 to 10.4 uCi, iv after 2 hrs by liquid scintillation counting; format: ADME, organism-based; conditions: in vivo
Pituitary gland [29] = assay: Drug uptake in Sprague-Dawley rat pituitary at 6.2 to 10.4 uCi, iv after 0.5 hrs by liquid scintillation counting; format: ADME, organism-based; conditions: in vivo, in the assay text read “well-scintillation gamma counting” for “liquid scintillation counting”; procedure, shortened: as §2
Liver [30] = assay: Drug uptake in Sprague-Dawley rat liver at 6.2 to 10.4 uCi, iv after 2 hrs by liquid scintillation counting; format: ADME, organism-based; conditions: in vivo, in the assay text read “well-scintillation gamma counting” for “liquid scintillation counting”; procedure, shortened: as §2
[31] = Drug uptake in Sprague-Dawley rat bone marrow at 6.2 to 10.4 uCi, iv after 2 hrs by liquid scintillation counting; format: ADME, organism-based; conditions: in vivo; procedure, shortened: as §1
Blood [32] = assay: Drug uptake in Sprague-Dawley rat blood at 6.2 to 10.4 uCi, iv after 2 hrs by liquid scintillation counting; format: ADME, organism-based; conditions: in vivo; procedure, shortened: as §1
[33] = Drug uptake in Sprague-Dawley rat bone marrow at 6.2 to 10.4 uCi, iv after 0.5 hrs by liquid scintillation counting; format: ADME, organism-based; conditions: in vivo; procedure, shortened: as §1
Adrenal [34] = assay: Drug uptake in Sprague-Dawley rat adrenal at 6.2 to 10.4 uCi, iv after 0.5 hrs by liquid scintillation counting; format: ADME, organism-based, Adrenal gland; conditions: in vivo; procedure, shortened: as §1

## NCc1ccc(CN)c([125I])c1
Adrenal [1]
  Drug uptake: 1.577 % ID/g
Blood [2]
  Drug uptake: 0.073 % ID/g
Thyroid gland [3]
  Drug uptake: 3.476 % ID/g
Heart [4]
  Drug uptake: 0.44 % ID/g
[5]
  Drug uptake: 0.436 % ID/g
Testes [6]
  Drug uptake: 0.036 % ID/g
Thyroid gland [7]
  Drug uptake: 2.457 % ID/g
Spleen [8]
  Drug uptake: 0.844 % ID/g
Pancreas [9]
  Drug uptake: 0.657 % ID/g
Lung [10]
  Drug uptake: 2.261 % ID/g
[11]
  Drug uptake: 0.293 % ID/g
[12]
  Drug uptake: 0.32 % ID/g
Pituitary gland [13]
  Drug uptake: 0.681 % ID/g
Brain [14]
  Drug uptake: 0.063 % ID/g
[15]
  Drug uptake: 0.296 % ID/g
Heart [16]
  Drug uptake: 0.553 % ID/g
Brain [17]
  Drug uptake: 0.088 % ID/g
[18]
  Drug uptake: 0.38 % ID/g
Liver [19]
  Drug uptake: 1.008 % ID/g
Lung [20]
  Drug uptake: 2.384 % ID/g
Duodenum [21]
  Drug uptake: 0.485 % ID/g
Kidney [22]
  Drug uptake: 1.67 % ID/g
Kidney [23]
  Drug uptake: 1.926 % ID/g
Testes [24]
  Drug uptake: 0.048 % ID/g
[25]
  Drug uptake: 0.293 % ID/g
Duodenum [26]
  Drug uptake: 0.343 % ID/g
Pancreas [27]
  Drug uptake: 0.617 % ID/g
Spleen [28]
  Drug uptake: 0.988 % ID/g
Pituitary gland [29]
  Drug uptake: 0.533 % ID/g
Liver [30]
  Drug uptake: 0.949 % ID/g
[31]
  Drug uptake: 0.682 % ID/g
Blood [32]
  Drug uptake: 0.041 % ID/g
[33]
  Drug uptake: 0.44 % ID/g
Adrenal [34]
  Drug uptake: 1.732 % ID/g
